# Active and inactive are the calls of the source.
# Columns and labels:
# [1] = test system: T1, DNA topoisomerase I (Leishmania donovani (strain BPK282A1)), E9BRC0 [F270L]; test: Inhibition of recombinant drug-resistant Leishmania donovani LdDR50 topoisomerase 1b large subunit F270L mutant-mediated religation of 14-mer/25-mer suicide DNA substrate at 20 uM […] by PAGE analysis
# T1 sequence (whole entry): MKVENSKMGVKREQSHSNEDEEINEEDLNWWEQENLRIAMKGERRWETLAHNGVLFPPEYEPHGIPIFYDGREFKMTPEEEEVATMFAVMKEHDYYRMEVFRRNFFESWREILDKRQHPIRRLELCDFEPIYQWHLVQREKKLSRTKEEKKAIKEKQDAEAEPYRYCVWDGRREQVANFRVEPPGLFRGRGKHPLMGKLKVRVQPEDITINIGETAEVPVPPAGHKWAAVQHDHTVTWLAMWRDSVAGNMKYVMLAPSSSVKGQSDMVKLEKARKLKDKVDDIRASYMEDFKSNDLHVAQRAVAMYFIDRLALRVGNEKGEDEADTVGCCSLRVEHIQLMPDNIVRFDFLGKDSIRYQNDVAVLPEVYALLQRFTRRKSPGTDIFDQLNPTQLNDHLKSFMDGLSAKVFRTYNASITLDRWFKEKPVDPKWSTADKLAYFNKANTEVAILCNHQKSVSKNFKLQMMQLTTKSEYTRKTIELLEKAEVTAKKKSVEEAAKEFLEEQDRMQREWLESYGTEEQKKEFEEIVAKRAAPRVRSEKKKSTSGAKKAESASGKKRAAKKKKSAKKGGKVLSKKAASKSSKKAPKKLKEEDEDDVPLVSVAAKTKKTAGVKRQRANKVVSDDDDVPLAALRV
# [2] = biological target: DNA topoisomerase I (Leishmania donovani (strain BPK282A1), UniProt E9BRC0, F270L/K430N); test: Binding affinity to recombinant drug-resistant Leishmania donovani LdDR50 topoisomerase 1b large subunit F270L, K430N mutant after 24 hrs by equilibrium dialysis method
# Method in brief: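 Recombinant His-tagged subunits expressed in E. coli BL21(DE3) pLysS, purified on Ni-NTA then phosphocellulose, reconstituted 1:1. Enzyme 200 μM with DIM 1–20 μM in 20 mM Tris-HCl pH 7.5, 50 mM NaCl, 10 mM MgCl2 for 30 min at 37°C, then dialysed (12–14 kDa cutoff) 24 h at 25°C. Free DIM measured by absorbance (ε 6.6 × 10^4 M−1); KD from saturation plot.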
# DNA topoisomerase I, sequence (E9BRC0 whole entry F270L/K430N): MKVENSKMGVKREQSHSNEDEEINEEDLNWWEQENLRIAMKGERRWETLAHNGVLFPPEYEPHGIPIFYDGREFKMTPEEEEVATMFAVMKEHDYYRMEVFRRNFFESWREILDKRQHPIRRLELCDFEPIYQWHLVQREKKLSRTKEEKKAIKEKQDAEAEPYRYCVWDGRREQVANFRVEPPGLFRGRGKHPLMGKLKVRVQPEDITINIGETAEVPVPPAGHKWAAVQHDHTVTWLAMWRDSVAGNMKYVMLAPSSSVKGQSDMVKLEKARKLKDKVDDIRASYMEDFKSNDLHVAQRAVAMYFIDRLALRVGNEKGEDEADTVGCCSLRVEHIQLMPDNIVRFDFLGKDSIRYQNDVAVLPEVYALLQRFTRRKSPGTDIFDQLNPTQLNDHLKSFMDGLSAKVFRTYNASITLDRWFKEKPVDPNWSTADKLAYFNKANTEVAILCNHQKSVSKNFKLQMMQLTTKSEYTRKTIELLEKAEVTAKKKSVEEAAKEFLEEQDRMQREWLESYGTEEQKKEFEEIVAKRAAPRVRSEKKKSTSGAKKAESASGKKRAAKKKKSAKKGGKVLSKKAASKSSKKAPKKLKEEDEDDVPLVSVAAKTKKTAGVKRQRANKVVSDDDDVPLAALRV
compound,measurement,setting,value
c1ccc2c(Cc3c[nH]c4ccccc34)c[nH]c2c1 [ARUNDINE],inhibition,[1],inactive
same,Kd,[2],760 µM

# Reference: ChEMBL document CHEMBL1687733, “Topoisomerase I gene mutations at F270 in the large subunit and N184 in the small subunit contribute to the resistance mechanism of the unicellular parasite Leishmania donovani towards 3,3'-diindolylmethane” (Antimicrob Agents Chemother, 2009)
